Among the data in ChEMBL document CHEMBL4145570, “Structures and Biological Evaluation of Monoterpenoid Glycosides from the Roots of Paeonia lactiflora” (J Nat Prod, 2018) are Activity, IC50 and inhibition values, retold here.

Activity calls are given as the source filed them. No cut-off for these calls is given here.

One series has as its system A549. In words: Cytotoxicity against human A549 cells assessed as decrease in cell viability at 10 uM after 24 hrs by MTT assay. The series is classed as functional, cell-based.
The test system of series [1] is RAW264.7. Description: Antiinflammatory activity in mouse RAW264.7 cells assessed as inhibition of LPS-induced NO production. The series is classed as functional, cell-based. The essentials: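 NO release measured in LPS-stimulated RAW264.7 macrophages alongside an unstimulated control group; IC50 derived; dexamethasone as positive control.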
The test system of series [2] is RAW264.7. In words: Antiinflammatory activity in mouse RAW264.7 cells assessed as inhibition of LPS-induced NO production at 40 uM relative to control. The series is classed as functional.
In series [3] the target is T1, Tyrosine-protein phosphatase non-receptor type 1 (Homo sapiens) (UniProt P18031).
T1 sequence (whole entry): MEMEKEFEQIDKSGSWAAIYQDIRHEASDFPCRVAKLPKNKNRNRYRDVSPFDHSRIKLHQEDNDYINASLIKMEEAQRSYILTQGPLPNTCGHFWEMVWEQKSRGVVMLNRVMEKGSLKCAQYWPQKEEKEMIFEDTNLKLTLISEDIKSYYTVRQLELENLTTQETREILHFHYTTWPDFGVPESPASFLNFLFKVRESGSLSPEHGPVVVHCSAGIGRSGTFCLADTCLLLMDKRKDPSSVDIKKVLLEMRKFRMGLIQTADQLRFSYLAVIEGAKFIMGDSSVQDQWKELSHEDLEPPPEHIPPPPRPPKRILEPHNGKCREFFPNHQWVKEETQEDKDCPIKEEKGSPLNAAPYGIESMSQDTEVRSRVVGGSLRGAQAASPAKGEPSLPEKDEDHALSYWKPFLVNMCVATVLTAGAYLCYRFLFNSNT
In words: Inhibition of PTP1B (unknown origin) at 10 uM.

For the next series, the system named is Bel-7402. In words: Cytotoxicity against human Bel7402 cells assessed as decrease in cell viability at 10 uM after 24 hrs by MTT assay. In kind it is functional, cell-based.
The subject of the next series is A2780. In words: Cytotoxicity against human A2780 cells assessed as decrease in cell viability at 10 uM after 24 hrs by MTT assay. In kind it is functional, cell-based.
Series [4] relates to RAW264.7. Description: Antiinflammatory activity in mouse RAW264.7 cells assessed as inhibition of LPS-induced NO production at 20 uM relative to control. In kind it is functional.
The subject of another series is BGC-823. In words: Cytotoxicity against human BGC823 cells assessed as decrease in cell viability at 10 uM after 24 hrs by MTT assay. In kind it is functional, cell-based.
In a further series the test system is Peritoneal macrophage. In words: Inhibition of LPS-induced TNFalpha secretion in C57BL6J mouse peritoneal macrophages at 10 uM after 24 hrs. The series is classed as functional, cell-based.
For series [5], the system named is RAW264.7. Description: Cytotoxicity against mouse RAW264.7 cells up to 100 uM. In kind it is cell-based. The essentials: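 Viability assessed in LPS-stimulated RAW264.7 macrophages during the NO-production assay, at concentrations up to 100 μM.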
In a further series the test system is HepG2. Description: Protection against acetaminophen-induced cell injury in human HepG2 cells at 10 uM after 24 hrs by MTT assay. In kind it is functional, cell-based.
A further series concerns HCT-8. Description: Cytotoxicity against human HCT8 cells assessed as decrease in cell viability at 10 uM after 24 hrs by MTT assay. The series is classed as functional, cell-based.
For series [6], the system named is RAW264.7. In words: Antiinflammatory activity in mouse RAW264.7 cells assessed as inhibition of LPS-induced NO production at 80 uM relative to control. The series is classed as functional.
Series [7] relates to RAW264.7. In words: Antiinflammatory activity in mouse RAW264.7 cells assessed as inhibition of LPS-induced NO production at 10 uM relative to control. In kind it is functional.
The test system of series [8] is RAW264.7. Description: Antiinflammatory activity in mouse RAW264.7 cells assessed as inhibition of LPS-induced NO production at 60 uM relative to control. In kind it is functional.

As to `C=C[C@@](C)(O)CC/C=C(\C)C(=O)OC[C@H]1O[C@@H](O[C@]23CC4C2(COC(=O)c2ccccc2)[C@H]2O[C@]4(O)C[C@]3(C)O2)[C@H](O)[C@@H](O)[C@@H]1O`, the result with A549, in the series with Bel-7402, in the series on A2780, in the series with BGC-823, in the series on HepG2 and with HCT-8 was inactive. Further, in the series with RAW264.7 [1], the IC50 is > 100 µM. The inhibition at 40 µM in the series with RAW264.7 [2] was 28.1%. The inhibition entry (in [3]; in the series with Peritoneal macrophage) was “inactive” in each case. The inhibition at 20 µM with RAW264.7 [4] is 22.6%. Moreover, the Activity result in the series with RAW264.7 [5] is “Non-Toxic”. The inhibition at 80 µM in the series on RAW264.7 [6] worked out at 41.3%. Besides, the inhibition at 10 µM in the series on RAW264.7 [7] worked out at 9.85%. Further, in the series with RAW264.7 [8], the inhibition at 60 µM amounted to 38.1%.

In general, IC50 refers to the concentration needed to halve the response being measured. The inhibition is the drop in the measured response relative to a control, in per cent.
